Source: PubChem BioAssay
TRPC4 inh – TRPC4 (mouse) channel inhibition; HEK293 TRPC4beta/mu-opioid, DAMGO-evoked Fluo4 calcium flux; hits give low values; B-score at 10 µM; 0.39% of 300,000 active; AID 2247;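 active = B-score over 3 SD under the library average, no early fluorescence shift, positive overall ratio signal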
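System: stable TRPC4beta/mu-opioid receptor HEK293 cells; Dosing: single-point compound dosing; Measured by: Fluo4 Ca2+ flux fluorescence; Read-out basis: per-well B score of integrated baseline-normalized Fluo4 ratio.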
TRPC6 activator – activators of mouse TRPC6 channel | Q61143 | HEK293-TRPC6 membrane potential dye fluorescence; hits give high values | B-score at 10 µM | 0.13% of 310,000 active;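 active = B-score of the integrated fluorescence ratio above library mean plus 3 SD, and starting fluorescence ratio within library mean plus 5 SD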;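 also: higher score means more depolarization so channel activation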
TRPC4 agonist – TRPC4 (mouse) channel activation | HEK293 TRPC4beta/mu-opioid, Fluo4 calcium fluorescence; hits give high values | Q9QUQ5 | B-score at 10 µM | 0.49% of 310,000 active;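 active = B-score above 5 SD of library B-scores, and initial fluorescence ratio not above library mean plus 5 SD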;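 also: positive B-score marks a calcium rise read as TRPC4 activation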
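Technique: kinetic Fluo4 calcium fluorescence; Test system: TRPC4beta and mu-opioid receptor HEK293 stable cells; Measure: B-scored integrated calcium fluorescence ratio; Benchmarks: low control buffer alone, high control maximal DAMGO; Schedule: 45 min room-temperature Fluo4 loading, 110 s read.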
TRPC6 inh – mouse TRPC6 channel inhibition | 1.1% of 310,000 active | B-score at 10 µM | AID 2553 | HEK293-TRPC6, membrane potential dye, ACh-evoked depolarization; hits give low values;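 active = B-score under library mean minus 3 SD, initial fluorescence not abnormally high, positive integrated signal ratio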;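 also: B-score derived from integrated fluorescence ratio over the kinetic read; more negative B-score means stronger inhibition of depolarization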
TRPC4 potent – allosterically enhances the mouse TRPC4 cation channel. Q9QUQ5. HEK293 TRPC4beta/mu-opioid, DAMGO EC20, Fluo-4 Ca2+ flux; hits give high values. B-score at 10 µM. 0.42% of 310,000 active. AID 2227;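 active = B-score of calcium response area above 5 SD of library B-scores, with initial fluorescence ratio within 5 SD of library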;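 also: B-score of integrated fluorescence ratio over time as area under calcium response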
TRPC4 spec 2 – second check of whether TRPC6 inhibitors also affect mouse TRPC4; 42% of 920 active; inhibition, % at 10 µM; HEK293 TRPC4/MOR, membrane potential dye fluorescence; channel activated by saturating DAMGO dose; shares compounds with TRPC6 inh; AID 2776;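 active = compounds whose fluorescence signal differed from control wells by over 3 SD, either direction, in both duplicate plates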
TRPC4 spec – selectivity of TRPC6 inhibitors: effect on mouse TRPC4. 61% of 920 active. shares compounds with TRPC6 inh. activity change, negative = inhibition, % at 10 µM. HEK293 TRPC4/mu-opioid, membrane potential fluorescence;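 active = rise or fall in signal beyond 3 SD of buffer-only wells in both replicate plates, either sign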;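 also: integrated kinetic ratio of fluorescence range over baseline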
HEK293 MPD ctr 2-1 – second check of TRPC6 inhibitor effects in parental HEK293 cells; shares compounds with TRPC6 inh; AID 2779; 31% of 920 active; signal change vs control, % at 10 µM; parental HEK293 membrane potential dye fluorescence; maximal acetylcholine challenge after compound addition;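 active = membrane potential signal moving either way by over 3 SD of the maximum-effect control, in both duplicate plates, meaning non-specific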
HEK293 MPD ctr-1 – counter-screen for TRPC6 inhibitors: effect in parental HEK293 cells; shares compounds with TRPC6 inh; membrane potential signal change, % at 10 µM; parental HEK293 membrane potential dye fluorescence; 60% of 920 active;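 active = membrane potential signal shifting up or down by more than 3 SD of buffer-only wells, on both duplicate plates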
HEK293 MPD ctr-2 – counter-screen for TRPC6 modulators: effect in parental HEK293 cells; membrane potential signal change, % at 10 µM; membrane potential dye fluorescence; shares compounds with TRPC6 inh; AID 488924; 51% of 2,400 active;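 active = membrane potential signal moves up or down beyond 5 SD from buffer-only wells, on both duplicate plates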
HEK293 MPD ctr 2-2 – second check of TRPC6 modulator effects in parental HEK293 cells | shares compounds with TRPC6 inh | membrane potential dye fluorescence; after compound, maximal acetylcholine stimulation | inhibition, % at 10 µM | 14% of 2,400 active | AID 488926;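 active = membrane potential signal drops by more than 5 SD from the mean control signal, in both duplicate plates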;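 also: plate controls were acetylcholine ECmax control wells for no effect and buffer only wells for full effect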
TRPC4 ctr mod – tests whether TRPC6 modulators also affect mouse TRPC4. HEK293 TRPC4/mu-opioid, membrane potential fluorescence. shares compounds with TRPC6 inh. 69% of 2,400 active. percent change from control (negative = decrease, positive = increase), % at 10 µM. AID 488927;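 active = membrane potential signal moved up or down beyond 5 SD of buffer control wells, in both duplicate plates, actives on both sides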;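 also: plate controls were assay buffer wells for no effect and DAMGO maximal-effect wells for full effect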
TRPC4 ctr inh 2 – mouse TRPC4 off-target activity of TRPC6 modulators, second screen. 55% of 2,400 active. inhibition, % at 10 µM. shares compounds with TRPC6 inh. HEK293 TRPC4/mu-opioid, membrane potential dye fluorescence; stimulated with maximal-effect DAMGO. AID 488928;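 active = drop in membrane potential signal beyond 5 SD of the control wells in both duplicate plates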;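 also: TRPC4 counter screen for TRPC6 hits run under conditions tuned for TRPC6 not TRPC4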
TRPC6 inh conf – mouse TRPC6 inhibitor confirmation | AID 488960 | shares compounds with TRPC6 inh | inhibition, % at 10 µM | HEK293-TRPC6, membrane potential dye, ACh-evoked depolarization | 43% of 3,300 active;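 active = fluorescence ratio falls more than 5 SD below the full-stimulation control mean, in both duplicate runs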;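 also: integrated fluorescence ratio of peak minus minimum over baseline after agonist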
TRPC6 act confirm – confirmation of mouse TRPC6 activators; shares compounds with TRPC6 inh; HEK293-TRPC6 membrane potential dye fluorescence, FDSS; activation, % at 10 µM; 11% of 2,800 active; AID 488961;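 active = ratio signal rise beyond 5 SD above unstimulated control wells' mean, seen in both duplicate runs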;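 also: plate controls were buffer EC0 wells for no effect and acetylcholine ECmax response for full effect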
An asterisk follows results filed as active; i = inactive; . = no result given. Only some compounds are listed: those with a hit (about 2.3% of all), similar ones and a draw of the others.

SMILES | TRPC4 inh | TRPC6 activator | TRPC4 agonist | TRPC6 inh | TRPC4 potent | TRPC4 spec 2 | TRPC4 spec | HEK293 MPD ctr 2-1 | HEK293 MPD ctr-1 | TRPC6 inh conf | TRPC6 act confirm | others
C=CCn1c(=N)c(C#N)cc2c(=O)n3ccccc3nc21 | i | i | i | -8.71* | i | . | . | . | . | i | i | HEK293 MPD ctr-2=-277.5%*;HEK293 MPD ctr 2-2=i;TRPC4 ctr mod=-44.5%*;TRPC4 ctr inh 2=38.5%*
COC(=O)c1ccc(COC(=O)CNC(=O)c2cccs2)cc1 | i | i | i | -6.21* | i | . | . | . | . | i | i | HEK293 MPD ctr-2=i;HEK293 MPD ctr 2-2=i;TRPC4 ctr mod=-8.0%*;TRPC4 ctr inh 2=i
Cc1ccc(-n2[nH]c(C)c(C=Nc3ccc(S(=O)(=O)Nc4nccs4)cc3)c2=O)c(C)c1 | i | i | i | i | i | . | . | . | . | . | .
CCN(C(=O)c1nn(-c2ccc(OC)cc2)c(=O)c2c1c1ccccc1n2C)c1ccc(OC)cc1 | i | i | i | i | i | . | . | . | . | . | .
CN(C)C(C)(C)C#CC(O)(c1ccccc1)c1ccccc1 | i | i | i | -8.36* | i | i | -0.1%* | 11.0%* | 4.5%* | 67.3%* | i
C#CCn1cc(Cl)cc(C(=O)Nc2ccccc2)c1=O | i | i | i | -7.09* | i | i | i | i | i | i | i
O=C(CNc1cc(S(=O)(=O)N2CCOCC2)ccc1NCC1CCCO1)Nc1ccc(F)c(F)c1 (stereo not drawn) | i | i | i | i | i | . | . | . | . | . | .
Cc1cc(=O)n2[nH]c(N)c(N=Nc3ccccc3)c2n1 | i | i | i | i | i | . | . | . | . | . | .
CCOC(=O)c1cnc2c(OC)cccc2c1N1CCN(c2ccccc2OC)CC1 | i | i | i | i | i | . | . | . | . | . | .
CCN(CC)CCN1C(=O)Cn2c(C)c(C)c3cccc1c32 | i | i | i | -8.37* | i | 49.5%* | -16.8%* | i | -253.5%* | 52.9%* | i | HEK293 MPD ctr-2=i;HEK293 MPD ctr 2-2=i;TRPC4 ctr mod=-17.5%*;TRPC4 ctr inh 2=61.0%*
Cc1cccc(-c2cc3nc(C)c(C)c(NCCCn4ccnc4)n3n2)c1 | i | i | i | -7.37* | i | 58.0%* | -18.2%* | i | i | 76.1%* | i
Cc1cccc(N2CCN(C(=O)C(C)n3nc(C)n4c(cc5occc54)c3=O)CC2)c1C (stereo not drawn) | i | i | i | -5.07* | i | . | . | . | . | i | . | HEK293 MPD ctr-2=i;HEK293 MPD ctr 2-2=i;TRPC4 ctr mod=13.5%*;TRPC4 ctr inh 2=i
COC(=O)c1ccc(/C=C(/NC(=O)c2ccccc2)C(=O)N2CCOCC2)cc1 | i | i | i | i | i | . | . | . | . | . | .
Cc1c(C(=O)N2CCC(N3CCSCC3)CC2)oc2c(F)cccc12 | i | i | i | i | i | . | . | . | . | . | .
